Results: paper PMC6133075 (European Journal of Drug Metabolism and Pharmacokinetics, 2018)
Several values for one entry are separate records, joined by “and”; a condition that tells them apart may be missing. Equal values may be shown once. Read-outs that look alike come from different tables or passages of the source.

Experiments:
[1] = treosulfan to S,S-EBDM; S,S-EBDM to (2S,3S)-1,2:3,4-diepoxybutane; cited from earlier work
[2] = rat lungs; cited from earlier work
[3] = type: in vivo, Wistar rats; details: for mean Ke/p (RBC/plasma partition coefficient): mean (± SD) of all 12 rats, 1 and 4 h after i.p. treosulfan 500 mg/kg; for Cp: plasma; for Ce: red blood cells
Summary of the method: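 Wistar rats, 10 weeks old (6 male, 6 female), received a single i.p. bolus of 500 mg/kg in sterile water (10 mL/kg), with ketamine/xylazine anaesthesia. K2EDTA cardiac blood was taken at 1 or 4 h and spun at 3645×g for 5 min at 20 °C. Plasma and RBC were acidified with citric acid; RBC were lysed by three freeze–thaw cycles. HPLC–MS/MS used codeine as internal standard. Ke/p = Ce/Cp.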

[4] = rat plasma; cited from earlier work
[5] = type: in vitro ADME, rat; details: three freeze-thaw cycles, n = 3, range of means over QC levels
Summary of the method: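 Freeze–thaw stability of quality-control samples prepared by spiking drug-free rat plasma and drug-free RBC lysate (from three freeze–thaw cycles) at treosulfan 5.5, 55 and 800 μM and S,S-EBDM 9.4 and 94 μM. Samples were processed like study samples and assayed by HPLC–MS/MS. Stability was taken as the final/initial concentration ratio and reported as the range of means across QC levels.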

[6] = individual female rats, 1 h after i.p. bolus treosulfan 500 mg/kg
[7] = individual female rats, 4 h after i.p. bolus treosulfan 500 mg/kg
[8] = individual male rats, 1 h after i.p. bolus treosulfan 500 mg/kg
[9] = individual male rats, 4 h after i.p. bolus treosulfan 500 mg/kg

Row | mean Ke/p (RBC/plasma partition coefficient) [3] | Cp [3, 6] | Cp [3, 7] | Cp [3, 8] | Cp [3, 9] | Ce [3, 8] | Ce [3, 9] | Stability (final/initial concentration) ([5]; rat RBC lysate) | Stability (final/initial concentration) ([5]; rat plasma) | SMILES | t1/2 of nonenzymatic epoxidation [1] [h] | tissue-to-plasma concentration ratio [2] | unbound fraction [4]
1 | 0.60 ± 0.09 | 64 µM and 22 µM | 5.6 µM and 6.2 µM | 58 µM and 61 µM and 3.6 µM | 8.4 µM and 5.5 µM | 36 µM and 34 µM and 2.1 µM | 6.7 µM and 3.5 µM | 86.7–89.8% | 88.3–89.4% | CS(=O)(=O)OC[C@H](O)[C@@H]1CO1 [S,S-EBDM, (2S,3S)-1,2-epoxy-3,4-butanediol 4-methanesulfonate] | 3.4 | ~0.6 | ≥ 0.94
2 | 0.74 ± 0.12 | 1164 µM and 300 µM and 349 µM | 113 µM and 83 µM | 943 µM and 1189 µM and 28.8 µM | 112 µM and 120 µM and 30 µM | 704 µM and 779 µM and 24.2 µM | 94 µM and 87 µM and 26 µM | 85.8–104.8% | 90.7–108.8% | CS(=O)(=O)OC[C@H](O)[C@@H](O)COS(C)(=O)=O [Treosulfan] | 1.5 | about 0.8 | ≥ 0.94
